Laboratory results published in ChEMBL document CHEMBL4007456, “Heterocyclyl Tetracyclines. 1. 7-Trifluoromethyl-8-Pyrrolidinyltetracyclines: Potent, Broad Spectrum Antibacterial Agents with Enhanced Activity against Pseudomonas aeruginosa” (2017).
Converted amounts (≈) assume the structure as drawn.

Experiments:
Assay type in all cases: functional
[1] = tested on: Escherichia coli; assay: Antibacterial activity against gram-negative Escherichia coli EC107 by CLSI method
Procedure, shortened: (§1)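 Broth microdilution MIC per CLSI in cation-adjusted Mueller Hinton broth, prepared fresh and held at 4 °C. Defibrinated horse blood added where appropriate. Compounds serially diluted in sterile deionized water. Strains from ATCC unless otherwise noted. Runs accepted when comparator antibiotics fell within QC ranges for ATCC quality control strains.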

[2] = tested on: Streptococcus pneumoniae; assay: Antibacterial activity against gram-positive Streptococcus pneumoniae SP160 harboring tet(M) by CLSI method
Procedure, shortened: (§2)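 CLSI broth microdilution MIC in fresh cation-adjusted Mueller Hinton broth, supplemented with defibrinated horse blood where appropriate. Compounds serially diluted in sterile deionized water. Runs accepted when comparator antibiotics against ATCC quality-control strains fell within recommended ranges.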

[3] = tested on: Klebsiella pneumoniae; assay: Antibacterial activity against gram-negative Klebsiella pneumoniae KP457 harboring blacTX-M-15 extended spectrum beta-lactamase gene by CLSI method; procedure, shortened: as §2
[4] = tested on: Stenotrophomonas maltophilia; assay: Antibacterial activity against gram-negative Stenotrophomonas maltophilia SM256 by CLSI method; procedure, shortened: as §1
[5] = tested on: Pseudomonas aeruginosa; assay: Antibacterial activity against gram-negative Pseudomonas aeruginosa PA555 by CLSI method; procedure, shortened: as §1
[6] = tested on: Acinetobacter baumannii; assay: Antibacterial activity against gram-negative Acinetobacter baumannii AB250 by CLSI method; procedure, shortened: as §1
[7] = tested on: Staphylococcus aureus; assay: Antibacterial activity against gram-positive Staphylococcus aureus SA158 harboring tet(K) by CLSI method; procedure, shortened: as §2
[8] = tested on: Enterobacter cloacae; assay: Antibacterial activity against gram-negative Enterobacter cloacae EC1603 harboring tet(A) by CLSI method; procedure, shortened: as §2
[9] = tested on: Enterococcus faecium; assay: Antibacterial activity against gram-positive Enterococcus faecium EFm404 harboring tet(M) by CLSI method; procedure, shortened: as §2
[10] = tested on: Enterococcus faecalis; assay: Antibacterial activity against gram-positive Enterococcus faecalis EFs327 harboring tet(M) by CLSI method; procedure, shortened: as §2
[11] = tested on: Staphylococcus aureus; assay: Antibacterial activity against gram-positive Staphylococcus aureus SA101 by CLSI method; procedure, shortened: as §1
[12] = tested on: Escherichia coli; assay: Antibacterial activity against gram-negative Escherichia coli EC155 harboring tet(A) by CLSI method; procedure, shortened: as §2
[13] = tested on: Proteus mirabilis; assay: Antibacterial activity against gram-negative Proteus mirabilis PM385 by CLSI method; procedure, shortened: as §1
[14] = tested on: Burkholderia cenocepacia; assay: Antibacterial activity against gram-negative Burkholderia cenocepacia BC240 by CLSI method
Procedure, shortened: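 Defibrinated horse blood added where appropriate. Compounds serially diluted in sterile deionized water. Strains from ATCC unless otherwise noted. Runs accepted when comparator antibiotics fell within QC ranges for ATCC quality control strains.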

[15] = tested on: Staphylococcus aureus; assay: Antibacterial activity against gram-positive Staphylococcus aureus SA161 harboring tet(M) by CLSI method; procedure, shortened: as §2

Row | SMILES | MIC [1] [µg/mL] | MIC [2] [µg/mL] | MIC [3] [µg/mL] | MIC [4] [µg/mL] | MIC [5] [µg/mL] | MIC [6] [µg/mL] | MIC [7] [µg/mL] | MIC [8] [µg/mL] | MIC [9] [µg/mL] | MIC [10] [µg/mL] | MIC [11] [µg/mL] | MIC [12] [µg/mL] | MIC [13] [µg/mL] | MIC [14] [µg/mL] | MIC [15] [µg/mL]
1 | CCN1CCC[C@H]1c1cc(O)c2c(c1C(F)(F)F)C[C@H]1C[C@H]3[C@H](N(C)C)C(O)=C(C(N)=O)C(=O)[C@@]3(O)C(O)=C1C2=O | ≤ 0.0156 | ≤ 0.0156 | 4 (≈ 6.9 µM) | 1 (≈ 1.73 µM) | 32 (≈ 55.2 µM) | 1 (≈ 1.73 µM) | ≤ 0.0156 | 4 (≈ 6.9 µM) | 0.125 (≈ 0.216 µM) | 0.5 (≈ 0.863 µM) | 0.0312 (≈ 0.0538 µM) | 0.5 (≈ 0.863 µM) | 4 (≈ 6.9 µM) | 8 (≈ 13.8 µM) | 1 (≈ 1.73 µM)
2 | CN(C)[C@@H]1C(O)=C(C(N)=O)C(=O)[C@@]2(O)C(O)=C3C(=O)c4c(O)cc([C@H]5CCCN5)c(C(F)(F)F)c4C[C@H]3C[C@@H]12 | ≤ 0.0156 | 1 (≈ 1.81 µM) | 0.125 (≈ 0.227 µM) | 1 (≈ 1.81 µM) | 8 (≈ 14.5 µM) | 2 (≈ 3.63 µM) | 0.0312 (≈ 0.0566 µM) | 8 (≈ 14.5 µM) | 4 (≈ 7.25 µM) | 16 (≈ 29 µM) | 0.125 (≈ 0.227 µM) | 2 (≈ 3.63 µM) | 0.5 (≈ 0.907 µM) | 8 (≈ 14.5 µM) | 16 (≈ 29 µM)
3 | CN(C)[C@@H]1C(O)=C(C(N)=O)C(=O)[C@@]2(O)C(O)=C3C(=O)c4c(O)cc(C5CCCN5)c(OC(F)(F)F)c4C[C@H]3C[C@@H]12 (stereo partly specified) | ≤ 0.0156 | ≤ 0.0156 | 0.25 (≈ 0.441 µM) | 2 (≈ 3.52 µM) | 8 (≈ 14.1 µM) | 2 (≈ 3.52 µM) | ≤ 0.0156 | 16 (≈ 28.2 µM) | 0.125 (≈ 0.22 µM) | 1 (≈ 1.76 µM) | 0.125 (≈ 0.22 µM) | 8 (≈ 14.1 µM) | 1 (≈ 1.76 µM) | 8 (≈ 14.1 µM) | 2 (≈ 3.52 µM)
4 | CC1CCN(C)C1c1cc(O)c2c(c1C(F)(F)F)C[C@H]1C[C@H]3[C@H](N(C)C)C(O)=C(C(N)=O)C(=O)[C@@]3(O)C(O)=C1C2=O (stereo partly specified) | 0.0625 (≈ 0.108 µM) | ≤ 0.0156 | 4 (≈ 6.9 µM) | 1 (≈ 1.73 µM) | 32 (≈ 55.2 µM) | 8 (≈ 13.8 µM) | 0.0312 (≈ 0.0538 µM) | 2 (≈ 3.45 µM) | 2 (≈ 3.45 µM) | 4 (≈ 6.9 µM) | 0.5 (≈ 0.863 µM) | 2 (≈ 3.45 µM) | 8 (≈ 13.8 µM) | 16 (≈ 27.6 µM) | 4 (≈ 6.9 µM)
5 | CC1CCC(c2cc(O)c3c(c2C(F)(F)F)C[C@H]2C[C@H]4[C@H](N(C)C)C(O)=C(C(N)=O)C(=O)[C@@]4(O)C(O)=C2C3=O)N1C (stereo partly specified) | 0.5 (≈ 0.863 µM) | 0.0312 (≈ 0.0538 µM) | 8 (≈ 13.8 µM) | 2 (≈ 3.45 µM) | > 32 | 2 (≈ 3.45 µM) | 0.125 (≈ 0.216 µM) | 16 (≈ 27.6 µM) | 1 (≈ 1.73 µM) | 2 (≈ 3.45 µM) | 0.5 (≈ 0.863 µM) | 2 (≈ 3.45 µM) | 4 (≈ 6.9 µM) | 8 (≈ 13.8 µM) | 1 (≈ 1.73 µM)
6 | COc1c(C2CCCN2)cc(O)c2c1C[C@H]1C[C@H]3[C@H](N(C)C)C(O)=C(C(N)=O)C(=O)[C@@]3(O)C(O)=C1C2=O (stereo partly specified) | 2 (≈ 3.89 µM) | 4 (≈ 7.79 µM) | 2 (≈ 3.89 µM) | > 32 | 32 (≈ 62.3 µM) | > 32 | 2 (≈ 3.89 µM) | > 32 | 16 (≈ 31.2 µM) | 32 (≈ 62.3 µM) | 8 (≈ 15.6 µM) | > 32 | 4 (≈ 7.79 µM) | > 32 | > 32
7 | CC(C)N1CCC[C@H]1c1cc(O)c2c(c1C(F)(F)F)C[C@H]1C[C@H]3[C@H](N(C)C)C(O)=C(C(N)=O)C(=O)[C@@]3(O)C(O)=C1C2=O | 0.125 (≈ 0.211 µM) | ≤ 0.0156 | 8 (≈ 13.5 µM) | 4 (≈ 6.74 µM) | 32 (≈ 53.9 µM) | 2 (≈ 3.37 µM) | 0.0625 (≈ 0.105 µM) | 16 (≈ 27 µM) | 0.25 (≈ 0.421 µM) | 0.5 (≈ 0.842 µM) | 0.125 (≈ 0.211 µM) | 1 (≈ 1.68 µM) | 4 (≈ 6.74 µM) | 16 (≈ 27 µM) | 2 (≈ 3.37 µM)
8 | CCCN1CCC[C@H]1c1cc(O)c2c(c1C(F)(F)F)C[C@H]1C[C@H]3[C@H](N(C)C)C(O)=C(C(N)=O)C(=O)[C@@]3(O)C(O)=C1C2=O | 1 (≈ 1.68 µM) | ≤ 0.0156 | 16 (≈ 27 µM) | 4 (≈ 6.74 µM) | > 32 | 4 (≈ 6.74 µM) | 0.125 (≈ 0.211 µM) | 32 (≈ 53.9 µM) | 1 (≈ 1.68 µM) | 1 (≈ 1.68 µM) | 0.25 (≈ 0.421 µM) | 2 (≈ 3.37 µM) | 8 (≈ 13.5 µM) | 16 (≈ 27 µM) | 1 (≈ 1.68 µM)
9 | CN(C)[C@@H]1C(O)=C(C(N)=O)C(=O)[C@@]2(O)C(O)=C3C(=O)c4c(O)cc([C@@H]5CCCN5C)c(C(F)(F)F)c4C[C@H]3C[C@@H]12 | 0.0312 (≈ 0.0552 µM) | ≤ 0.0156 | 2 (≈ 3.54 µM) | 0.125 (≈ 0.221 µM) | 8 (≈ 14.1 µM) | 0.25 (≈ 0.442 µM) | ≤ 0.0156 | – | – | – | 0.125 (≈ 0.221 µM) | 0.5 (≈ 0.884 µM) | – | 4 (≈ 7.07 µM) | 2 (≈ 3.54 µM)
